Two molecules from ChEMBL document CHEMBL1144067, “Cancer chemopreventive agents (antitumor-promoters) from Ajuga decumbens” (J Nat Prod, 1999) can be followed below.

Structures are written as SMILES. Some results are limits rather than exact numbers.

Data set [1] in a line: Cytotoxicity against human Raji cells assessed as cell viability at 500 molar ratio after 48 hrs. The format is cell-based. Particulars: read-out: Activity. The method in brief:
(§1)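 Raji cells (EBV genome-carrying, Burkitt's lymphoma-derived) grown in RPMI-1640 and incubated 48 h at 37 °C with 4 mmol n-butyric acid, 32 pmol TPA (20 ng/mL) and test agent at 10–1000 mol ratio/TPA (0.32–32 nmol). Viability given as percentage of Raji cells; n = 3, ±S.D.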

The test system of data set [2] is Raji. Nature of the data set: Inhibition of 12-O-tetradecanoylphorbol-13-acetate induced EBV-early antigen activation in human Raji cells at 500 molar ratio relative to control. It counts as cell-based. Particulars: human gammaherpesvirus 4. The method in brief: (§2)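 Raji cells in RPMI-1640 treated 48 h at 37 °C with n-butyric acid (4 mmol), TPA (32 pmol = 20 ng/mL) and test agent at 10, 100, 500 or 1000 mol ratio/TPA (0.32–32 nmol). EA-positive cells in smears detected by indirect immunofluorescence; induction expressed relative to TPA positive control (100%), n = 3, ±S.D.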

For data set [3], the system named is Raji. Nature of the data set: Inhibition of 12-O-tetradecanoylphorbol-13-acetate induced EBV-early antigen activation in human Raji cells at 10 molar ratio relative to control. The format is cell-based. As to conditions: human gammaherpesvirus 4. The method in brief: as §2
The test system of data set [4] is Mus musculus. The data set is described as follows: Inhibition of DMBA-induced/TPA-promoted carcinogenesis in mouse assessed as number of skin papillomas per mouse at 85 nmol administered twice weekly after 1 week of initiation for 10 weeks. It counts as functional. The method in brief:
(§3)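 Female SPF ICR mice, 6 weeks old, 15 per group, backs shaved; single topical DMBA initiation (100 μg, 390 nmol) in 0.1 mL acetone. From 1 week after, promotion with TPA 1.7 nmol twice weekly, plus 85 nmol test agent. Papilloma incidence and number per mouse monitored weekly for 20 weeks.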

In data set [5] the test system is Mus musculus. Nature of the data set: Inhibition of DMBA-induced/TPA-promoted carcinogenesis in mouse assessed as number of mouse bearing papillomas at 85 nmol administered twice weekly after 1 week of initiation for 17 weeks. The format is functional. Also noted: scale not given: the % may be the effect or the level left. The method in brief: as §3
Data set [6] deals with Mus musculus. The data set is described as follows: Inhibition of DMBA-induced/TPA-promoted carcinogenesis in mouse assessed as number of mouse bearing papillomas at 85 nmol administered twice weekly after 1 week of initiation for 10 weeks. The format is functional. Also noted: scale not given: the % may be the effect or the level left. The method in brief: as §3
Data set [7] relates to Raji. Nature of the data set: Inhibition of 12-O-tetradecanoylphorbol-13-acetate induced EBV-early antigen activation in human Raji cells at 1000 molar ratio relative to control. Particulars: human gammaherpesvirus 4. It counts as cell-based. The essentials: as §2
Data set [8] in a line: Cytotoxicity against human Raji cells assessed as cell viability at 100 molar ratio after 48 hrs. As to conditions: read-out: Activity. The format is cell-based. The essentials: as §1
Data set [9] in a line: Cytotoxicity against human Raji cells assessed as cell viability at 10 molar ratio after 48 hrs. The format is cell-based. Particulars: read-out: Activity. The method in brief: as §1
Data set [10] deals with Mus musculus. The data set is described as follows: Inhibition of DMBA-induced/TPA-promoted carcinogenesis in mouse assessed as number of skin papillomas per mouse at 85 nmol administered twice weekly after 1 week of initiation for 20 weeks. It counts as functional. The essentials:
as §3

For data set [11], the system named is Mus musculus. Nature of the data set: Inhibition of DMBA-induced/TPA-promoted carcinogenesis in mouse assessed as number of mouse bearing papillomas at 85 nmol administered twice weekly after 1 week of initiation for 8 weeks. It counts as functional. Also noted: scale not given: the % may be the effect or the level left. The method in brief:
as §3

Data set [12] is described as follows: Cytotoxicity against human Raji cells assessed as cell viability at 1000 molar ratio after 48 hrs. The format is cell-based. As to conditions: read-out: Activity. The method in brief: as §1
The test system of data set [13] is Raji. Nature of the data set: Inhibition of 12-O-tetradecanoylphorbol-13-acetate induced EBV-early antigen activation in human Raji cells at 100 molar ratio relative to control. It counts as cell-based. Particulars: human gammaherpesvirus 4. The essentials: as §2
In data set [14] the test system is Mus musculus. The data set is described as follows: Toxicity in 4NQO-induced/glycerol-promoted carcinogenesis mouse model assessed change in body weight at 2.54 mg/week administered twice weekly after 5 weeks of initiation for 22 weeks. The format is organism-based. Particulars: in vivo. The method in brief:
(§4)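 Female ICR mice in the 4NQO (0.3 mg s.c.)-initiated, 8% glycerol drinking-water-promoted lung model, 15 per group, test agent at 0.0025% or 0.005%. Body weight recorded at end of the 22-week promotion period.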

In data set [15] the test system is Mus musculus. Nature of the data set: Inhibition of 4NQO-induced/glycerol-promoted carcinogenesis in mouse assessed number of mouse with pulmonary tumors at 2.54 mg/week administered twice weekly after 5 weeks of initiation for 22 weeks. Also noted: scale not given: the % may be the effect or the level left. It counts as functional. The method in brief:
(§5)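 Female SPF ICR mice (6 weeks old), 15 per group. Initiation by single s.c. injection of 0.3 mg 4NQO in olive oil–cholesterol (20:1); promotion with 8% glycerol in drinking water ad libitum, test agent given at 0.0025% or 0.005%. Killed by cervical dislocation after 22-week promotion; pulmonary tumors counted per lobe under dissecting microscope. Student's t-test vs 4NQO + glycerol group.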

Data set [16] has as its system Mus musculus. Nature of the data set: Toxicity in 4NQO-induced/glycerol-promoted carcinogenesis mouse model assessed change in body weight at 1.27 mg/week administered twice weekly after 5 weeks of initiation for 22 weeks. It counts as organism-based. Particulars: in vivo. The essentials:
as §4

Data set [17] concerns Mus musculus. Nature of the data set: Inhibition of 4NQO-induced/glycerol-promoted carcinogenesis in mouse assessed number of pulmonary tumors per mouse at 1.27 mg/week administered twice weekly after 5 weeks of initiation for 22 weeks. The format is functional. The method in brief:
as §5

The subject of data set [18] is Mus musculus. The data set is described as follows: Inhibition of 4NQO-induced/glycerol-promoted carcinogenesis in mouse assessed number of pulmonary tumors per mouse at 2.54 mg/week administered twice weekly after 5 weeks of initiation for 22 weeks. It counts as functional. The method in brief: as §5
Data set [19] relates to Mus musculus. Nature of the data set: Inhibition of 4NQO-induced/glycerol-promoted carcinogenesis in mouse assessed number of mouse with pulmonary tumors at 1.27 mg/week administered twice weekly after 5 weeks of initiation for 22 weeks. The format is functional. Further details: scale not given: the % may be the effect or the level left. The method in brief:
as §5

In the case of `C[C@@H]1C(=O)O[C@H](C)[C@H]1C[C@@H](O)[C@](C)(O)[C@H]1CC[C@@]2(O)C3=CC(=O)[C@@H]4C[C@@H](O)[C@@H](O)C[C@]4(C)[C@H]3CC[C@]12C` [CYASTERONE], in data set [1], the viability at 48 h, 500 molar ratio is more than 80%. Also, the EBV-EA induction remaining (% of TPA control) in the data set on Raji [2] amounted to 36.2%; with Raji [7] it was 0%; with Raji [13], 75.2%. Also, in the data set on Raji [3], the EBV-EA activation relative to TPA control amounted to 94.6%. Further, the Activity in the data set on Mus musculus [4] was 2.5; with Mus musculus [5] it was 80%; in the data set with Mus musculus [6], 60%; in the data set on Mus musculus [10], 7; with Mus musculus [11], 43%. Besides, in [8], the viability at 48 h, 100 molar ratio was more than 80%. Besides, in [9], the viability at 48 h, 10 molar ratio is more than 80%. Moreover, the viability at 48 h, 1000 molar ratio in data set [12] was 70%.

Regarding `CC(=O)O[C@@]1(C)C[C@@H](O)[C@]2(O)C=CO[C@@H](O[C@@H]3O[C@H](CO)[C@@H](O)[C@H](O)[C@H]3O)[C@@H]21`, the viability at 48 h, 500 molar ratio in data set [1] is more than 80%. The Activity result was “Non-toxic” in the data set on Mus musculus [14]; 46.6% in the data set with Mus musculus [15]; 2 in the data set on Mus musculus [4]; “Non-toxic” with Mus musculus [16]; 80% with Mus musculus [5]; 20% in the data set with Mus musculus [6]. Further, the Activity in the data set with Mus musculus [17] was 1.1; in the data set with Mus musculus [10] it was 6; in the data set on Mus musculus [11] it was 10%; in the data set with Mus musculus [18], 0.9; in the data set with Mus musculus [19], 53.3%. For the same molecule, the EBV-EA induction remaining (% of TPA control) with Raji [2] was found to be 19.9%; in the data set with Raji [7], 0%; in the data set with Raji [13] it was 62.6%. For the same molecule, the EBV-EA activation relative to TPA control in the data set on Raji [3] came out at 89.5%. In addition, in [8], the viability at 48 h, 100 molar ratio was more than 80%. For the same molecule, the viability at 48 h, 10 molar ratio in data set [9] is more than 80%.
